One experiment addresses PHD finger protein 23 (Homo sapiens, UniProt Q9BUL5). Nature of the experiment: Inhibition of PHF23 (unknown origin) after 30 mins by AlphaScreen assay. The gist of the method: (§1)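 AlphaScreen competition with histone peptide. Compounds in 3-fold, 10-point dilutions, top 10 or 30 μM; buffer 20 mM Tris pH 8.0, 25 mM NaCl, 2 mM DTT, 0.05% Tween-20. Protein-peptide mix 30 min RT, then streptavidin donor plus nickel-chelate acceptor beads (GST acceptor beads for GST-tagged PHF23, JARID1A) 30 min RT dark. Protein-free His6-biotin peptide counterscreen.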

Experiment [1] addresses T1, E3 ubiquitin-protein ligase UHRF1 (Homo sapiens, UniProt Q96T88).
T1 sequence (Q96T88 whole entry): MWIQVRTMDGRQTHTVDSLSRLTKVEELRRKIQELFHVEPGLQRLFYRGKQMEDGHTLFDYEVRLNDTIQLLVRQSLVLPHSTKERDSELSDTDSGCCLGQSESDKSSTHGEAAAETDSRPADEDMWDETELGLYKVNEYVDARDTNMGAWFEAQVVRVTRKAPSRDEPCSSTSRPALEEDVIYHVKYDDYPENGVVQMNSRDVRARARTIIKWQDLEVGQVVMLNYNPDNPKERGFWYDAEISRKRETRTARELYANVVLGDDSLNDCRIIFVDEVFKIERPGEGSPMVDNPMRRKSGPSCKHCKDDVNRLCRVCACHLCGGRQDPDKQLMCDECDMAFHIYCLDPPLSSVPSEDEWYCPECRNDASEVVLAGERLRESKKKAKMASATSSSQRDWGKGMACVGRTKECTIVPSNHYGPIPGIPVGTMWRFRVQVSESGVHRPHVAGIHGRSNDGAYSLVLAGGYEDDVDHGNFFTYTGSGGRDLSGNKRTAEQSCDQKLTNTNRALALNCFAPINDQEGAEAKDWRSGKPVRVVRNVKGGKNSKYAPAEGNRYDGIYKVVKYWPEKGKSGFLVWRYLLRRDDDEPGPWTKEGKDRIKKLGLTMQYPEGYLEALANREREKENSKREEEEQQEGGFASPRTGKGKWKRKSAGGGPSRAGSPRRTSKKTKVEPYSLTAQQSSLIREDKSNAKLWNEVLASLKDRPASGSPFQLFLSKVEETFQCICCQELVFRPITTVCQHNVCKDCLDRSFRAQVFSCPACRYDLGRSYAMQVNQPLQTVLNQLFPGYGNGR
As to the kind of experiment: Inhibition of UHRF1 (unknown origin) after 30 mins by AlphaScreen assay. The gist of the method: (§2)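 AlphaScreen competition with histone peptide. Compounds in 3-fold, 10-point dilutions, top 10 or 30 μM; buffer 20 mM Tris pH 8.0, 25 mM NaCl, 2 mM DTT, 0.05% Tween-20. Protein-peptide mix 30 min RT, then streptavidin donor plus nickel-chelate acceptor beads (GST acceptor beads for GST-tagged PHF23, JARID1A) 30 min RT dark. […] Protein-free His6-biotin peptide counterscreen.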
In general terms: In Alpha technology, singlet oxygen from a donor bead excites a nearby acceptor bead.

Experiment [2] addresses T2, Chromobox protein homolog 7 (Homo sapiens, UniProt O95931).
T2 sequence (O95931 whole entry): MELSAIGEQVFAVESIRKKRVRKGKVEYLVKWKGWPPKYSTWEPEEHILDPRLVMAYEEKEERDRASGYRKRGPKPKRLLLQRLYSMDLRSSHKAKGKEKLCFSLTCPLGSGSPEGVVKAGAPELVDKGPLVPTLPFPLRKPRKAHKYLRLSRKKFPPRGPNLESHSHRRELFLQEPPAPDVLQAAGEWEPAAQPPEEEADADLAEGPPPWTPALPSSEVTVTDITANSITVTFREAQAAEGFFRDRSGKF
Nature of the experiment: Inhibition of CBX7 (unknown origin) after 30 mins by AlphaScreen assay. The gist of the method:
as §1

In experiment [3] the target is MBT domain-containing protein 1 (Homo sapiens, UniProt Q05BQ5). As to the kind of experiment: Inhibition of MBTD1 (unknown origin) after 30 mins by AlphaScreen assay. An outline of the steps:
as §1

The next experiment addresses TP53-binding protein 1 (Homo sapiens, UniProt Q12888). Nature of the experiment: Inhibition of 53BP1 (unknown origin) after 30 mins by AlphaScreen assay. The gist of the method:
as §2

One may read the IC50 as the point on the concentration scale where inhibition reaches its midpoint. Read a low IC50 as greater potency in that assay.

Sequence of PHD finger protein 23 (Q9BUL5 whole entry): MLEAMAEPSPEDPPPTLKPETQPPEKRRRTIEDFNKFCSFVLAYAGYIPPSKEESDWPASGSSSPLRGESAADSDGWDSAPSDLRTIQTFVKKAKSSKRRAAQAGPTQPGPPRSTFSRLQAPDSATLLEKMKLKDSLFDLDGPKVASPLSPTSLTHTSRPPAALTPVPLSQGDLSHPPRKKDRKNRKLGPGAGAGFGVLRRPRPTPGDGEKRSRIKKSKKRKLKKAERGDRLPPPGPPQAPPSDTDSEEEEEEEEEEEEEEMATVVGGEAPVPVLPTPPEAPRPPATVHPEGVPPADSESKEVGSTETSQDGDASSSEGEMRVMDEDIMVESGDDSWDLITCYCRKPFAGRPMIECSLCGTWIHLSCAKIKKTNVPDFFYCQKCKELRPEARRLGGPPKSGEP
Sequence of MBT domain-containing protein 1 (Q05BQ5 whole entry, the tested form may be a part): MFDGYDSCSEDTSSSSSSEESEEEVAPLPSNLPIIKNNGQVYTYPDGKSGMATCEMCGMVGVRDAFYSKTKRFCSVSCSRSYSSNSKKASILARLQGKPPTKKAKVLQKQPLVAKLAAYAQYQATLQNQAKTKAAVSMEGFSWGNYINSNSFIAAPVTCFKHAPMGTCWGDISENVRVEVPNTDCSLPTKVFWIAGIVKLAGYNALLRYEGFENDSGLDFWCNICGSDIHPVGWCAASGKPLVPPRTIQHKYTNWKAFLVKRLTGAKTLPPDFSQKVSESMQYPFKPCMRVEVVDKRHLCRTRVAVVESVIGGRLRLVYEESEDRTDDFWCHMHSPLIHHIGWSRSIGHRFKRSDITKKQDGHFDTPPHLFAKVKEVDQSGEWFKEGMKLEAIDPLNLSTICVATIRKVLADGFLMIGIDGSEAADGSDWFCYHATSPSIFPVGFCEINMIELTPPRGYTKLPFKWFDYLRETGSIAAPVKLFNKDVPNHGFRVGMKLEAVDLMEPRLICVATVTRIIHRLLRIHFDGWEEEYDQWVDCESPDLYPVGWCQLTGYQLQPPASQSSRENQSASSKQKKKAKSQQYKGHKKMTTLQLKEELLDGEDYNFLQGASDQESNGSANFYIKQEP
Sequence of TP53-binding protein 1 (Q12888 whole entry): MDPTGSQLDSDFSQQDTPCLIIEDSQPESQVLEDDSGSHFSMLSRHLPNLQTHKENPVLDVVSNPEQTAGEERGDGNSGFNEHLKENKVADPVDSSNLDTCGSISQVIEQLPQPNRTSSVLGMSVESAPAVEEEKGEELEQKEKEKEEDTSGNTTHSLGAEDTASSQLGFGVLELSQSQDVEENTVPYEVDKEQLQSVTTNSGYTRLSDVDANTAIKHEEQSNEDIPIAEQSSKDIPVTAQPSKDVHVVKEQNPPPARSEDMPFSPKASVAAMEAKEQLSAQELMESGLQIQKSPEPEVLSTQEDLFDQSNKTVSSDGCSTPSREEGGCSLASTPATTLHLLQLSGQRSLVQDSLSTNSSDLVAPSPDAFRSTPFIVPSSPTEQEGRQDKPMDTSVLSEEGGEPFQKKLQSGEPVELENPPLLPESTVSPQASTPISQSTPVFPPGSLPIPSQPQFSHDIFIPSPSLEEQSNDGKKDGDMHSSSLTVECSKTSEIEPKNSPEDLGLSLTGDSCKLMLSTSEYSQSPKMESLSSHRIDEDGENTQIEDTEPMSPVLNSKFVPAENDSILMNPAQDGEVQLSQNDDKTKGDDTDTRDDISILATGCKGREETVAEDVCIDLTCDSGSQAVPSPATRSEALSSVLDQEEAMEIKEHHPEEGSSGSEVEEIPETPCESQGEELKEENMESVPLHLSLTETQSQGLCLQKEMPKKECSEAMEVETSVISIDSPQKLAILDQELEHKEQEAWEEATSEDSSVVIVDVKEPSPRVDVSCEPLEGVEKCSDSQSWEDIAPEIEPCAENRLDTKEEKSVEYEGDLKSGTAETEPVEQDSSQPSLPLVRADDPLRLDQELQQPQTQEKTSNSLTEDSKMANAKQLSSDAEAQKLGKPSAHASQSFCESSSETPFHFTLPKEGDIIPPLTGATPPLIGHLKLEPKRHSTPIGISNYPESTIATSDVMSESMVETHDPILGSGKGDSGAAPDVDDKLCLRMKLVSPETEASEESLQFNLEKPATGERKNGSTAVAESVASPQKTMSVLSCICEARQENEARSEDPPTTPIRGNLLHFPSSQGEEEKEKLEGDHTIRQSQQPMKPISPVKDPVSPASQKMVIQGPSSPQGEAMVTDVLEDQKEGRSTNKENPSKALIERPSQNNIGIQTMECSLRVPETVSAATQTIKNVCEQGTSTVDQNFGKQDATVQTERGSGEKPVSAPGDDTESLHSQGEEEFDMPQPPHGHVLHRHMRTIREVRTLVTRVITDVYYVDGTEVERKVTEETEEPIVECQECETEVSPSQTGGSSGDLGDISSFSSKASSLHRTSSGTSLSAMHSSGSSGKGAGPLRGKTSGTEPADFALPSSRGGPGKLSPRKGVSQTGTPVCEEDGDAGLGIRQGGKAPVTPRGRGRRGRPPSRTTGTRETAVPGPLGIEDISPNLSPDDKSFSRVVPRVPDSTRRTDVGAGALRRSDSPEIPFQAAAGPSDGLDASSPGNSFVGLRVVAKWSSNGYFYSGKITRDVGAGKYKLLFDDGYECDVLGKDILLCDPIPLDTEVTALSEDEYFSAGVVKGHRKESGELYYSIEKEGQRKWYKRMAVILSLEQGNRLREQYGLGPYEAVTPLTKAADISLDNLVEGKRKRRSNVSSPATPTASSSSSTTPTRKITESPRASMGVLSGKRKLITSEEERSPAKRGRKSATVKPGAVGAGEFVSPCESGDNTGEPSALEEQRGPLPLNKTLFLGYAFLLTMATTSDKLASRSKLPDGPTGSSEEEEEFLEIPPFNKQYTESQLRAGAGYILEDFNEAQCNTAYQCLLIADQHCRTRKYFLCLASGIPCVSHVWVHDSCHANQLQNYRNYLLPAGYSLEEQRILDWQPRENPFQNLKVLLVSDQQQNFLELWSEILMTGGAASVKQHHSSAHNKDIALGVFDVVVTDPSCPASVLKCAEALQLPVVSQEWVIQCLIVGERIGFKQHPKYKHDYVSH

`O=C(c1ccc(C(=O)N2CCC(N3CCCC3)CC2)c([N+](=O)[O-])c1)N1CCC(N2CCCC2)CC1`: the IC50 (against PHD finger protein 23; in experiment [1]; in experiment [2]; in experiment [3]; on TP53-binding protein 1) was over 10 µM in each case.
For `O=C(c1ccc(C(=O)N2CCC(N3CCCC3)CC2)c(C(=O)N2CCC(N3CCCC3)CC2)c1)N1CCC(N2CCCC2)CC1`, the IC50 is over 10 µM on PHD finger protein 23; over 10 µM in experiment [1]; over 10 µM in experiment [2]; over 10 µM in experiment [3]; 7.9 µM at TP53-binding protein 1.
For the compound `CC(C1CCN(C(=O)c2ccc(C(=O)N3CCC(N4CCCC4)CC3)cc2)CC1)N1CCN(C)CC1` (stereo not drawn), the IC50 (on PHD finger protein 23; in experiment [1]; in experiment [2]; in experiment [3]; at TP53-binding protein 1) was over 10 µM in each case.
Regarding `O=C(c1ccc(C(=O)N2CC3(CCNC3)C2)cc1)N1CCC(N2CCCC2)CC1`, the IC50 (at PHD finger protein 23; in experiment [1]; in experiment [2]; in experiment [3]; on TP53-binding protein 1) was over 10 µM each time.
With `O=C(c1ccc(S(=O)(=O)N2CCC(N3CCCC3)CC2)cc1)N1CCC(N2CCCC2)CC1`, the concentration for half-maximal inhibition (IC50) is over 10 µM against PHD finger protein 23; over 10 µM in experiment [1]; over 10 µM in experiment [2]; 5.4 µM in experiment [3]; over 10 µM at TP53-binding protein 1.
As for `O=C(c1ccc(C(=O)N2CC3CCC(C2)C3N2CCCC2)cc1)N1CCC(N2CCCC2)CC1` (stereo not drawn), the IC50 (at PHD finger protein 23; in experiment [1]; in experiment [2]; in experiment [3]; at TP53-binding protein 1) was over 10 µM each time.
`O=C(c1ccc(C(=O)N2CCC(N3CCCC3)CC2)cc1)N1CCCC(N2CCCC2)CC1` (stereo not drawn): the half-inhibitory concentration (IC50) (on PHD finger protein 23; in experiment [1]; in experiment [2]; in experiment [3]; on TP53-binding protein 1) was over 10 µM each time.
On to `O=C(c1ccc(C(=O)N2CCC(N3CCCC3)CC2)c(Oc2ccccc2)c1)N1CCC(N2CCCC2)CC1`, for which the half-maximal inhibitory concentration (IC50) was over 10 µM against PHD finger protein 23; over 10 µM in experiment [1]; over 10 µM in experiment [2]; 9.3 µM in experiment [3]; over 10 µM on TP53-binding protein 1.
As for `O=C(c1ccc(N2CCC(N3CCCC3)CC2)cc1)N1CCC(N2CCCC2)CC1`, the IC50 against PHD finger protein 23 was over 10 µM; in experiment [1], over 10 µM; in experiment [2] it was over 10 µM; in experiment [3], 8.2 µM; on TP53-binding protein 1 it was 7.4 µM.
Regarding `Nc1cc(C(=O)N2CCC(N3CCCC3)CC2)ccc1C(=O)N1CCC(N2CCCC2)CC1`, the half-inhibitory concentration (IC50) (against PHD finger protein 23; in experiment [1]; in experiment [2]; in experiment [3]; on TP53-binding protein 1) was over 10 µM throughout.
For the compound `O=C(c1cccc(C(=O)N2CCC(N3CCCC3)CC2)c1)N1CCC(N2CCCC2)CC1`, the IC50 (on PHD finger protein 23; in experiment [1]; in experiment [2]; in experiment [3]; on TP53-binding protein 1) was over 10 µM in each case.
For `O=C(c1ccc(C(=O)N2CCC(N3CCC3)CC2)cc1)N1CCC(N2CCC2)CC1`, the IC50 (at PHD finger protein 23; in experiment [1]; in experiment [2]; in experiment [3]; on TP53-binding protein 1) was over 10 µM in each case.
In the case of `O=C(c1ccc(C(=O)N2CC3CCC(C2)C3N2CCCC2)cc1)N1CC2CCC(C1)C2N1CCCC1` (stereo not drawn), the IC50 (at PHD finger protein 23; in experiment [1]; in experiment [2]; in experiment [3]; on TP53-binding protein 1) was over 10 µM in each case.
For `CCN1Cc2ccc(NC(=O)c3ccc(C(=O)N4CCC(N5CCCC5)CC4)cc3)cc2C1`, the concentration for half-maximal inhibition (IC50) (at PHD finger protein 23; in experiment [1]; in experiment [2]; in experiment [3]; on TP53-binding protein 1) was over 10 µM in each case.
For `CN1CCC(N2CCN(C(=O)c3ccc(C(=O)N4CCC(N5CCCC5)CC4)cc3)CC2)CC1`, the half-maximal inhibitory concentration (IC50) (at PHD finger protein 23; in experiment [1]; in experiment [2]; in experiment [3]; at TP53-binding protein 1) was over 10 µM each time.
As to `CN1CCCC1C1CCN(C(=O)c2ccc(C(=O)N3CCC(C4CCCN4C)CC3)cc2)CC1` (stereo not drawn), the half-maximal inhibitory concentration (IC50) (on PHD finger protein 23; in experiment [1]; in experiment [2]; in experiment [3]; on TP53-binding protein 1) was over 10 µM each time.
As to `O=C(c1ccc(C(=O)N2CCC(N3CCCC3)CC2)cc1)N1CCC(N2CCCCCC2)CC1`, the IC50 on PHD finger protein 23 is over 10 µM; in experiment [1], over 10 µM; in experiment [2] it was over 10 µM; in experiment [3], 9.7 µM; at TP53-binding protein 1 it was over 10 µM.
On to `O=C(c1ccc(C(=O)N2CCC(N3CCCC3)CC2)nc1)N1CCC(N2CCCC2)CC1`, for which the 50% inhibitory concentration (IC50) (against PHD finger protein 23; in experiment [1]; in experiment [2]; in experiment [3]; at TP53-binding protein 1) was over 10 µM in each case.
On to `O=C(c1ccc(C(=O)N2CCC(N3CCCC3)CC2)o1)N1CCC(N2CCCC2)CC1`, for which the half-inhibitory concentration (IC50) (at PHD finger protein 23; in experiment [1]; in experiment [2]; in experiment [3]; on TP53-binding protein 1) was over 10 µM in each case.
Turning to `O=C(c1ccc(C(=O)N2CCC(N3CCCC3)CC2)c(Br)c1)N1CCC(N2CCCC2)CC1`, the IC50 against PHD finger protein 23 is over 10 µM; in experiment [1], over 10 µM; in experiment [2], over 10 µM; in experiment [3], 7.8 µM; on TP53-binding protein 1 it was over 10 µM.
In the case of `CN1CCN2CC(NC(=O)c3ccc(C(=O)N4CCC(N5CCCC5)CC4)cc3)CC2C1` (stereo not drawn), the IC50 (at PHD finger protein 23; in experiment [1]; in experiment [2]; in experiment [3]; on TP53-binding protein 1) was over 10 µM throughout.
On to `Cc1cc(C(=O)N2CCC(N3CCCC3)CC2)c(C)cc1C(=O)N1CCC(N2CCCC2)CC1`, for which the IC50 (on PHD finger protein 23; in experiment [1]; in experiment [2]; in experiment [3]; at TP53-binding protein 1) was over 10 µM throughout.
`O=C(c1ccc(C(=O)N2CCC(N3CCCC3)CC2)c(Cc2ccccc2)c1)N1CCC(N2CCCC2)CC1`: the concentration for half-maximal inhibition (IC50) against PHD finger protein 23 is over 10 µM; in experiment [1], over 10 µM; in experiment [2], over 10 µM; in experiment [3], 6.8 µM; at TP53-binding protein 1 it was over 10 µM.
In the case of `O=C(c1ccc(C(=O)N2CCC(N3CCCC3)CC2)cc1)N1CCC(N2CCCCC2)CC1`, the 50% inhibitory concentration (IC50) is over 10 µM at PHD finger protein 23; over 10 µM in experiment [1]; over 10 µM in experiment [2]; 10 µM in experiment [3]; over 10 µM on TP53-binding protein 1.
As to `O=C(c1cncc(Br)c1)N1CCC(N2CCCC2)CC1`, the 50% inhibitory concentration (IC50) (against PHD finger protein 23; in experiment [1]; in experiment [2]; in experiment [3]; on TP53-binding protein 1) was over 10 µM each time.
For `CN(C)C1CCN(C(=O)c2ccc(C(=O)N3CCC(N4CCCC4)CC3)cc2)CC1`, the IC50 (at PHD finger protein 23; in experiment [1]; in experiment [2]; in experiment [3]; at TP53-binding protein 1) was over 10 µM throughout.
As to `O=C(c1ccc(C(=O)N2CCC(N3CCCC3)CC2)cc1)N1CCC(C2CCCCC2)CC1`, the concentration for half-maximal inhibition (IC50) was over 10 µM in experiment [1], over 10 µM in experiment [2], 8.1 µM in experiment [3] and over 10 µM at TP53-binding protein 1.
Turning to `O=C(c1ccc(C(=O)N2CCC(N3CCCC3)CC2)cc1)N1CCC(C2CCCN2)CC1` (stereo not drawn), the IC50 (against PHD finger protein 23; in experiment [1]; in experiment [2]; on TP53-binding protein 1) was over 10 µM throughout.

The values are drawn from ChEMBL document CHEMBL2424619, “Small-molecule ligands of methyl-lysine binding proteins: optimization of selectivity for L3MBTL3” (J Med Chem, 2013).
